# High-throughput results deposited in PubChem BioAssay by The Scripps Research Institute Molecular Screening Center.
# A selection: hits, their analogues and other compounds. The true share with any hit is near 2.2%.
# NR2E3 ag-1 – human photoreceptor-specific nuclear receptor agonism; Q9Y5X4; CHO-S Gal4-NCOR/VP16-NR2E3 two-hybrid, luciferase; inhibition of corepressor binding, % at 3.98 µM; 0.35% of 360,000 active; AID 602229;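 active = inhibition above the mean of all tested compounds plus 3 SD, cut at about 70% in these data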;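 also: 0% = DMSO with NR2E3 transfected cells and 100% = cells lacking NR2E3 construct; higher means lower luciferase signal from less NR2E3 corepressor binding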
# Target sequence (Q9Y5X4 whole entry, looked up, the tested form may be a part): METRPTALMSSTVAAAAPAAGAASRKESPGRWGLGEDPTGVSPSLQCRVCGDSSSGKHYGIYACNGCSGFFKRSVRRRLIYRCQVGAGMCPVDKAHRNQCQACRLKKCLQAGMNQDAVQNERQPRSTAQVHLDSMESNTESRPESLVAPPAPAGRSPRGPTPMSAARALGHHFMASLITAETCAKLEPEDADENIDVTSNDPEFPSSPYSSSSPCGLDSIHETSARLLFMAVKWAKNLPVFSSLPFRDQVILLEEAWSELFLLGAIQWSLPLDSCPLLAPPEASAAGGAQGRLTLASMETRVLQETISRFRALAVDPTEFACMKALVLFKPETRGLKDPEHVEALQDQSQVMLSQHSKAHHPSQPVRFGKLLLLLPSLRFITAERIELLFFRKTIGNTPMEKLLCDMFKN
# COUP-TFII inh – inhibitors of human COUP-TFII (NR2F2). inhibition, % at 8.6 µM. P24468. 0.7% of 370,000 active. AID 686940. HEK293T NGFI-A luciferase reporter, luminescence;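 active = inhibition above a per-plate cutoff, mean inhibition of test wells between control levels plus 3 SD, cut at about 38% in these data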;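 also: cells cotransfected with COUP-TFII expression vector driving the NGFI-A reporter; 0% = median of COUP-TF2 test wells and 100% = reporter-only cells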
# SMARCA2 activ – SMARCA2 function activation, primary screen | MG213 cells, MMTV-luciferase reporter, dexamethasone, overnight | activation, % at 9.1 µM | 1% of 370,000 active; in the data active = activation above about 7.8%;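 also: 0% = vehicle wells and 100% = reference activator wells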
# GalR3 antag – antagonists of human GalR3; O60755; HEK293 GalR3-CNG cAMP membrane potential fluorescence; galR3 body fused to GalR1 C-terminus; inhibition, % at 3 µM; 0.44% of 360,000 active;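 active = inhibition above the screen-wide average plus 3 SD, cut at about 13% in these data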;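 also: forskolin and galanin both at EC90 stimulate the cells; cAMP rise reported by CNG channel membrane potential dye signal; 0% = forskolin plus galanin with DMSO and 100% = forskolin alone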
# NR2E3 ag-2 – activates human photoreceptor nuclear receptor NR2E3; GST-NR2E3/biotin-RetCOR TR-FRET, 1536-well; 0.12% of 320,000 active; inhibition of corepressor binding, % at 4.78 µM;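 active = percent inhibition above the cutoff of mean plus 3 SD of all tested compounds, set per screening campaign, cut at about 20% in these data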;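 also: 0% = DMSO wells and 100% = biotin wells as full block of FRET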
#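 Assay system: NR2E3–RetCOR corepressor complex. Quantity: 1.35 nM GST-NR2E3. Buffer or medium: pH 7.5 Tris-based buffer. Reagent: biotinylated RetCOR corepressor at 7 nM final. Schedule: 5 h at 4 °C. Detection: TR-FRET, emission read at 617 and 671 nm. Replicates: one well per compound, singlicate testing.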
# * marks the source's active call; other numbers are inactive results; . = no result shown; ! = not confirmed by another sample.
SMILES,NR2E3 ag-1,COUP-TFII inh,SMARCA2 activ,GalR3 antag,NR2E3 ag-2
COc1cccc(NC(=O)COc2ccccc2)c1,-13,-46,7.8*,-8,2
Cc1cc(C)c(C)c(OCCCCN2CCCCC2)c1,15,1,7.9*,-9,1
Cc1ccc2nc(-c3ccncc3)c(Nc3ccccc3)n2c1,-16,-14,-2,0,-4
CC(C)NS(=O)(=O)c1cccc2nsnc12,17,-7,1,14*,-1
CC(COc1ccc(C#N)cc1)CN1CCC(C(O)(c2ccccc2)c2ccccc2)CC1 (centres undefined),.,1,-1,.,.
FC(F)(F)c1cc(Cl)c2nc(-c3ccco3)c(Cc3ccccc3C(F)(F)F)n2c1,-8,-7,-2,21*,.
Cc1ccc(SCC(=O)Nc2nccs2)cc1,-4,-23,7.8*,-2,0
O=C(O)CCC1c2cc3c4cc2OC2Oc5cc6c(cc51)C(CCC(=O)O)c1cc5c7cc1OC(O6)c1cc6cc(c1)Oc1cc(cc(C(=O)O)c1)Oc1cc8cc(c1)C(Oc1cc(c(cc1C5CCC(=O)O)C3CCC(=O)O)OC(O4)c1cc(cc(c1)Oc1cc(cc(C(=O)O)c1)O8)Oc1cc(cc(C(=O)O)c1)Oc1cc(cc2c1)Oc1cc(cc(C(=O)O)c1)O6)O7 (centres undefined),.,.,.,.,21*
CCOC(=O)N1CCC(=NNC(=O)c2ccccc2F)CC1,-84,-23,11*,0,0
O=C(COc1ncnc2ccccc12)c1ccc(Cl)cc1,-101,-32,7.8*,-1,4
C[C@@H](CCCCC1(C)OCCO1)CCC(=O)N(c1ccccc1)c1ccccc1,.,-11,-5,.,.
Nc1nccc(-c2ccc(-n3cnc4ccccc43)cc2)n1,-42,42*,-3,2,5
CC(C)c1ccc(N(CC(=O)NCCc2ccccc2)C(=O)c2csnn2)cc1,-73,22,7.8*,-11,-4
O=S(=O)(c1ccc(N=C2NN=C(c3cc(F)ccc3F)CS2)cc1)N1CCOCC1,29,41*,-5,-5,.
CCCCn1cnc2sc(-c3ccccc3)cc2c1=O,-113,-54,7.8*,-5,-2
CCc1cc2c(=O)nc3n(c2s1)Cc1ccccc1/C3=C(/O)c1ccccc1Cl,48,-4,2,3,4
O=C(CCc1ccccc1-c1ccccc1CCNC(=O)c1cccc(F)c1)NCc1ccccc1,.,8,-7,.,.
CC(C)(C)C1C/C(=C/c2ccccn2)C(=O)/C(=C/c2ccccn2)C1 (centres undefined),96*,.,.,.,1
COc1cc(NC(=O)c2ccc(N)nc2)cc(C(=O)Nc2cccc(C(F)(F)F)c2)c1,-34,-30,7.9*!,-6,0
O=C(/C=C/c1ccccc1)NCCOc1ccccc1,-93,-17,7.8*,-5,3
CCC(=O)Nc1nc(-c2ccc3c(c2)CC(C)N3S(C)(=O)=O)cs1 (centres undefined),-49,0,0,-7,2
O=C(C1CCCCC1)n1ccc2ccc(-c3ccc4ccn(Cc5ccccc5)c4c3)cc21,.,15,-1,.,.
Nc1c(-c2ccc(Cl)cc2)cnc2c(-c3ccccc3)cnn12,-116,-39,7.9*,-5,-3
CCC(C)[C@H](NC(=O)C1CC(=O)N(c2ccc(OC)cc2)C1)C(=O)NC1CCCC1 (some centres undefined),2,3,8.0*,5,-1
OCC1OC(n2cnc3c(NCc4ccco4)ncnc32)C(O)C1O (centres undefined),40,-5,1,86*,.
SMILES,NR2E3 ag-1,COUP-TFII inh,SMARCA2 activ,GalR3 antag,NR2E3 ag-2
O=C(Nc1nc(-c2ccccc2)cs1)C1CCCN(S(=O)(=O)c2ccccc2)C1 (centres undefined),-8,44*,-6,-5,0
O=C(Nc1ccc(Br)cc1)OCCCN1CCC2(CCCCC2)C1=O,.,29,-5,.,.
CCCC1CCC2(CCCN2CCOC(=O)Nc2ccc(F)cc2)CC1 (centres undefined),.,25,.,.,.
Cc1ccc(C)c(N2CCN(C(=O)CCS(=O)(=O)c3ccc4c(c3)CCN4C(=O)C3CC3)CC2)c1,-3,-3,7.9*,-10,3
COc1ccccc1Cc1c(-c2cccc(Br)c2)nc2ccc(Br)cn12,-5,-50,7.9*,-6,.
COC(=O)C1CN(Cc2cn(Cc3ccc(C)cc3)nn2)CCS(=O)(=O)N1Cc1ccc(Cl)cc1 (centres undefined),.,10,-5,.,.
O=C(Oc1coc(CSc2ncccn2)cc1=O)c1ccc([N+](=O)[O-])cc1,.,12,.,.,.
O=C(N/N=C/c1ccco1)c1cnccn1,-40,-13,8.0*,-8,5
CC(C)(C)c1ccc(/C=C(\c2nc3ccccc3[nH]2)S(=O)(=O)c2ccccc2)cc1,81*,.,.,.,1
c1ccc(Cn2ccc3ccc(-c4ccc5ccn(Cc6ccc7ccccc7c6)c5c4)cc32)cc1,.,13,4,.,.
CCOC(=O)N1CCC2(CC1)C(C#N)=C(N)Oc1n[nH]c(C)c12,2,-5,1,8,2
CC(C)(C)NC(=O)C(c1cccnc1)N(C(=O)c1cnc[nH]1)c1ccc(C(C)(C)C)cc1 (centres undefined),.,17,.,.,.
COc1ccc(NC(=O)NC2CCN(S(=O)(=O)c3ccc(F)cc3)CC2)cc1OC,.,-8,-2,.,.
CCC1CCc2sc(C(=O)NCC3CCCO3)cc2C1 (centres undefined),-113,-33,7.9*,-4,4
COc1ccc(CCNS(=O)(=O)c2ccc(N3CCCC3=O)cc2)cc1,25,-2,-5,-7,2
Cc1nc2ccccc2c(=O)n1NC(=O)/C=C/c1ccc(Br)cc1,19,-7,-3,-5,8
Cc1ccc(N/C(N)=N/c2nc(C)cc(N3CCCCC3)n2)c(C)c1,-35,47*,-6,-12,-5
COc1ccc(-c2cc(NC=O)c3ncc(-c4ccc(C(C)=O)cc4)n3c2)cc1OC,20,-29,7.9*,4,.
O=C1N=c2ccccc2=C1c1sc(Nc2ccc(O)cc2)nc1O,-28,3,7.8*,-11,.
Cc1ccccc1C(=O)N/N=C/c1ccccn1,-113,-8,10*,0,-3
COc1cc([N+](=O)[O-])cc(/C=N/NC(=O)C(O)(c2ccccc2)c2ccccc2)c1O,1,-4,-2,1,2
Nc1ncnc2c1ncn2C1O[C@H](CO)[C@@H](O)[C@@H]1O (some centres undefined),14,2,-1,-1,3
Cc1ccc(-c2n[nH]c(Cc3ccccc3)n2)cc1,-89,-44,7.9*,-9,-1
O=C(Nc1nc2ccccc2[nH]1)C1CCCC1,-100,-22,1,3,-2
CCOC(=O)/C(=N\Nc1ccc(Br)cc1)N1CC(C)OC(C)C1 (centres undefined),77*,.,.,.,0
SMILES,NR2E3 ag-1,COUP-TFII inh,SMARCA2 activ,GalR3 antag,NR2E3 ag-2
Cc1ccccc1NC(=O)OCCCN1C(=O)CCC12CCC(C)CC2 (centres undefined),.,18,-3,.,.
COc1ccc(CNC(=O)OC2CC3CC2[C@H]2CCCCN2C3)cc1 (some centres undefined),.,-10,2,.,.
O=C(c1cccs1)N1CC[C@H]2[C@H](CCCN2Cc2cc(F)cc(F)c2)C1,.,10,-1,.,.
Cc1cc2nc(-c3ccc(SCC(=O)Nc4ccc5c(c4)OCCO5)nc3)[nH]c2cc1C,-5,-41,7,-9,1
CCC(CO)NCc1cc(OC)c(OCC(=O)NCCc2ccccc2)cc1Br (centres undefined),-43,-1,8.3*,-2,5
O=C(CSc1nnc(Cc2ccsc2)o1)c1ccccc1,-18,-28,7.8*,-6,2
